SMILES strings stand for the structures. Active and inactive are the calls of the source. The rule behind the calls is not given here.

In assay [1] the test system is RAW264.7. Description: Ratio of iPGJ2 to iPGE in LPS-induced mouse RAW264.7 cells at 10 uM by ELISA. The class given is functional. The method, boiled down:
(§1)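 RAW cells were seeded at 20,000/well and cultured 20 h at 37°C in 5% CO2, then washed and placed in serum-free RPMI. Compounds were added in DMSO at 1 or 10 uM final (N=3). LPS solution (1 ug/ml) was added 30 min later, with a further 2 h incubation. Centrifuged media were assayed by enzyme immunoassay for immunoreactive PGE and PGJ2 (pg/ml); the ratio is iPGJ/iPGE.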
In general terms: In an ELISA, binding on a coated surface is turned into a signal by an enzyme label.

The test system of assay [2] is RAW264.7. The assay can be described thus: Effect on iPGE2 level in LPS-induced mouse RAW264.7 cells at 10 uM by ELISA. The class given is functional. The method, boiled down:
as §1

Assay [3] has as its system RAW264.7. The assay can be described thus: Effect on iPGJ2 level in LPS-induced mouse RAW264.7 cells at 10 uM by ELISA. Type of assay: functional. Put shortly: as §1
In assay [4] the test system is RAW264.7. The assay can be described thus: Antiproliferative activity against LPS-induced mouse RAW264.7 cells assessed as number of cells at 1 uM after 48 hrs. The class given is functional. The method, boiled down: (§2)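 RAW264.7 mouse macrophages were seeded at 500 cells/well and held 24 h at 37°C in 5% CO2. Compound was added (n=4 wells), then LPS solution (1 ug/ml) 1 h later, followed by 48 h incubation. Cell number was read as ATP luminescence (CellTiter-Glo), which is linear with cell count. Values are four-well means, […].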

Assay [5] concerns RAW264.7. Description: Antiproliferative activity against LPS-induced mouse RAW264.7 cells assessed as number of cells at 0.1 uM after 48 hrs. The class given is functional. Put shortly: as §2
In assay [6] the test system is RAW264.7. The assay can be described thus: Antiproliferative activity against LPS-induced mouse RAW264.7 cells assessed as number of cells at 10 uM after 48 hrs. The class given is functional. The method, boiled down:
as §2

Assay [7] relates to RAW264.7. Description: Effect on iPGE2 level in LPS-induced mouse RAW264.7 cells at 1 uM by ELISA. The class given is functional. Put shortly: as §1
The subject of assay [8] is RAW264.7. Description: Effect on iPGJ2 level in LPS-induced mouse RAW264.7 cells at 1 uM by ELISA. The class given is functional. The method, boiled down: as §1
The subject of assay [9] is RAW264.7. Description: Ratio of iPGJ2 to iPGE in LPS-induced mouse RAW264.7 cells at 1 uM by ELISA. The class given is functional. Put shortly: as §1
The test system of assay [10] is Mus musculus. Description: Reduction of phorbol ester-induced ear edema in CD1 mouse assessed as ear thickness at 200 ug/ear. The class given is functional. Also on record: scale not given: the % may be the effect or the level left. Put shortly: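 Male CD-1 mice (34–40 g), topically dosed at 200 ug/ear in 10 ul acetone on the ipsilateral ear, with acetone alone on the contralateral ear. Phorbol ester was the edema inducer. Ear thickness was read by digital micrometer and expressed as the ipsilateral minus contralateral difference in microns. N = 8; paired t-test against vehicle.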

For assay [11], the system named is Mus musculus. Description: Reduction of phorbol ester-induced ear edema in CD1 mouse assessed as ear thickness. Type of assay: functional, organism-based.

For the molecule `COc1ccc2cc([C@H](C)C(=O)O)ccc2c1` [NAPROXEN], the Ratio with RAW264.7 [1] stood at 1. The Activity stood at 75 pg/mL in the assay with RAW264.7 [2] and 70 pg/mL with RAW264.7 [3].
With `CCCCC/C=C\C/C=C\C/C=C\CCCCCCC(=O)N[C@@H](C)C(=O)O`, the Cell number with RAW264.7 [4] is reported as 4680; with RAW264.7 [6], 637. Moreover, the Activity in the assay with RAW264.7 [5] stood at 4326.
As for `CCCCCCCCCCCCCCCC(=O)N[C@H](C)C(=O)O`, the Ratio with RAW264.7 [1] came out at 9; in the assay on RAW264.7 [9] it was 1. In addition, the Activity with RAW264.7 [7] turned out to be 256 pg/mL; in the assay on RAW264.7 [8] it was 281 pg/mL; with RAW264.7 [2] it was 319 pg/mL; in the assay with RAW264.7 [3], 3079 pg/mL.
Regarding `CCCCC/C=C\C/C=C\C/C=C\CCCCC(=O)N[C@@H](C)C(=O)O`, the Cell number was 4557 with RAW264.7 [4] and 2696 in the assay with RAW264.7 [6]. Moreover, the Activity in the assay with RAW264.7 [5] stood at 4247.
On to `CCCCC/C=C\C/C=C\C/C=C\C/C=C\CCCC(=O)NCC(=O)O` [ARACHIDONOYL GLYCINE], for which the Cell number with RAW264.7 [4] is listed as 6156; in the assay on RAW264.7 [6], 591. Besides, the Activity with RAW264.7 [5] stood at 5630; with RAW264.7 [7], 273 pg/mL; in the assay with RAW264.7 [8] it was 40407 pg/mL; in the assay with RAW264.7 [2] it was 425 pg/mL; in the assay with Mus musculus [10], 40%; in the assay with RAW264.7 [3], 97830 pg/mL. Moreover, the Ratio in the assay on RAW264.7 [1] is on record as 229; in the assay with RAW264.7 [9] it was 147.
As for `CCCCCCCCCCCCCCCC(=O)NCC(=O)O` [PALMITOYL GLYCINE], the Cell number in the assay with RAW264.7 [4] was 5524; in the assay on RAW264.7 [6], 5108. Further, the Activity in the assay on RAW264.7 [5] worked out at 5120; in the assay on RAW264.7 [7], 103 pg/mL; with RAW264.7 [8] it was 219 pg/mL; with RAW264.7 [2] it was 128 pg/mL; in the assay with RAW264.7 [3], 401 pg/mL. The results for the Ratio with RAW264.7 [1] and in the assay on RAW264.7 [9] were 3 and 2, respectively.
With `CCCCC/C=C\C/C=C\CCCCCCCCCC(=O)N[C@@H](C)C(=O)O`, the Cell number in the assay with RAW264.7 [4] worked out at 4397; with RAW264.7 [6], 605. Further, the Activity with RAW264.7 [5] worked out at 3641.
For the molecule `CCCCC/C=C\C/C=C\CCCCCCCCCC(=O)NCC(=O)O`, the Cell number in the assay on RAW264.7 [4] stood at 5738; in the assay on RAW264.7 [6] it was 609. In addition, the Activity with RAW264.7 [5] was determined as 2945.
In the case of `CCCCCCCC/C=C\CCCCCCCC(=O)NCC(=O)O` [OLEOYL GLYCINE], the Cell number in the assay with RAW264.7 [4] came out at 5557; in the assay on RAW264.7 [6] it was 425. Further, in the assay on RAW264.7 [5], the Activity came to 5172.
On to `O=C1CCN(c2ccccc2)N1`, for which, in the assay with Mus musculus [11], the outcome was inactive.
Turning to `CCCCCCCC/C=C\CCCCCCCC(=O)N[C@@H](C)C(=O)O`, the values for the Cell number in the assay with RAW264.7 [4] and in the assay with RAW264.7 [6] were 4533 and 422, respectively. Further, the Activity in the assay on RAW264.7 [5] came out at 3637.
For `CCCCC/C=C\C/C=C\C/C=C\C/C=C\CCCCCC(=O)NCC(=O)O`, the Cell number is given as 5310 with RAW264.7 [4] and 3574 with RAW264.7 [6]. For the same molecule, the Activity with RAW264.7 [5] amounted to 5131.
As to `CCCCC/C=C\C/C=C\C/C=C\C/C=C\CCCC(=O)N[C@H](C)C(=O)O`, the Ratio with RAW264.7 [1] worked out at 104; in the assay on RAW264.7 [9], 12. Moreover, the Activity in the assay with RAW264.7 [7] turned out to be 124 pg/mL; in the assay on RAW264.7 [8], 1496 pg/mL; with RAW264.7 [2], 269 pg/mL; in the assay on RAW264.7 [3], 28224 pg/mL.
Regarding `CCCCC/C=C\C/C=C\CCCCCCCC(=O)NCC(=O)O` [LINOLEOYL GLYCINE], the Cell number amounted to 4595 in the assay with RAW264.7 [4] and 713 with RAW264.7 [6]. For the same molecule, the Activity with RAW264.7 [5] was found to be 5979.
For the molecule `CCCCCCCCCCCCCCCC(=O)N[C@@H](C)C(=O)O`, the Cell number with RAW264.7 [4] is listed as 4670; in the assay with RAW264.7 [6], 432. Moreover, the Activity came out at 4541 in the assay on RAW264.7 [5], 251 pg/mL with RAW264.7 [7], 261 pg/mL in the assay on RAW264.7 [8] and 232 pg/mL in the assay with RAW264.7 [2]. Also, the Ratio in the assay with RAW264.7 [1] is recorded as 17; in the assay on RAW264.7 [9], 1.
Turning to `CCCCC/C=C\C/C=C\C/C=C\C/C=C\CCCCCC(=O)N[C@@H](C)C(=O)O`, the Cell number with RAW264.7 [4] is 4415; in the assay on RAW264.7 [6], 618. In addition, the Activity in the assay with RAW264.7 [5] was 4668.
Turning to `CCCCC/C=C\C/C=C\C/C=C\CCCCC(=O)NCC(=O)O`, the Cell number in the assay with RAW264.7 [4] is listed as 5700; in the assay with RAW264.7 [6] it was 6602. The Activity was found to be 5435 with RAW264.7 [5]; 127 pg/mL in the assay on RAW264.7 [7]; 5040 pg/mL with RAW264.7 [8]; 289 pg/mL in the assay with RAW264.7 [2]; 80205 pg/mL in the assay with RAW264.7 [3]. Further, the Ratio in the assay on RAW264.7 [1] was 277; with RAW264.7 [9] it was 39.
For the molecule `CCCCC/C=C\C/C=C\C/C=C\C/C=C\CCCC(=O)N[C@@H](C)C(=O)O`, the results for the Cell number with RAW264.7 [4] and in the assay on RAW264.7 [6] were 4735 and 2110, respectively. For the same molecule, the Activity is 4781 with RAW264.7 [5]; 241 pg/mL in the assay with RAW264.7 [7]; 2345 pg/mL in the assay with RAW264.7 [8]; 652 pg/mL in the assay with RAW264.7 [2]; 41059 pg/mL with RAW264.7 [3]. The results for the Ratio in the assay with RAW264.7 [1] and with RAW264.7 [9] were 62 and 9, respectively.
Regarding `CCCCCCCCCCCCCCCCCC(=O)NCC(=O)O`, the Ratio in the assay with RAW264.7 [1] and in the assay on RAW264.7 [9] was 1 each time. For the same molecule, the Activity in the assay with RAW264.7 [7] came to 121 pg/mL; in the assay with RAW264.7 [8] it was 201 pg/mL; with RAW264.7 [2], 126 pg/mL; with RAW264.7 [3], 159 pg/mL.
Regarding `CCCCC/C=C\C/C=C\CCCCCCCC(=O)N[C@@H](C)C(=O)O`, the Cell number in the assay with RAW264.7 [4] was 4233; in the assay with RAW264.7 [6], 621. The Activity with RAW264.7 [5] amounted to 3955.
With `CCCCC/C=C\C/C=C\C/C=C\CCCCCCC(=O)NCC(=O)O`, the Cell number in the assay on RAW264.7 [4] stood at 5563; with RAW264.7 [6], 647. In the assay with RAW264.7 [5], the Activity is 5486.

The values are drawn from ChEMBL document CHEMBL1143036, “Potential anti-inflammatory actions of the elmiric (lipoamino) acids” (2007).
